Screens from PubChem BioAssay.
Beta apoptosis: beta cell apoptosis inhibition; INS-1E cytokine-induced death, ATP luminescence, 48 h; percent of positive-control rescue, neutral wells zero; protection from apoptosis, % (test concentration not listed); 300,000 compounds, 0.8% hits; AID 435005;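 active means Every replicate reaches about 75%, or at least half do and their mean reaches it too, limit read from the data; inconclusive means At least half of replicates reach the limit but their mean does not; inactive means Under half of replicates reach the limit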;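 further: 0% = cytokine-treated negative control wells and 100% = positive control rescue; higher means more ATP so stronger rescue from cytokine killing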
CSC inhib: cancer stem cell inhibition; cancer stem cell-like cells viability, luminescence; inhibition, % at 7.5 µM; 300,000 compounds, 1.1% hits; in the data active means inhibition above about 75%; inconclusive means no clear call, values can overlap the other calls; tested in HMLE shEcad cells
Mdm2-MdmX inh: inhibitors of human Mdm2/MdmX interaction; O15151+Q00987; SaOS-2 split-luciferase Mdm2/MdmX complementation, luminescence; inhibition, % at 8 µM; 330,000 compounds, 3% hits; AID 485346;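 active means inhibition of at least 50% at 8 µM in the primary screen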
Target sequence (O15151 whole entry, looked up): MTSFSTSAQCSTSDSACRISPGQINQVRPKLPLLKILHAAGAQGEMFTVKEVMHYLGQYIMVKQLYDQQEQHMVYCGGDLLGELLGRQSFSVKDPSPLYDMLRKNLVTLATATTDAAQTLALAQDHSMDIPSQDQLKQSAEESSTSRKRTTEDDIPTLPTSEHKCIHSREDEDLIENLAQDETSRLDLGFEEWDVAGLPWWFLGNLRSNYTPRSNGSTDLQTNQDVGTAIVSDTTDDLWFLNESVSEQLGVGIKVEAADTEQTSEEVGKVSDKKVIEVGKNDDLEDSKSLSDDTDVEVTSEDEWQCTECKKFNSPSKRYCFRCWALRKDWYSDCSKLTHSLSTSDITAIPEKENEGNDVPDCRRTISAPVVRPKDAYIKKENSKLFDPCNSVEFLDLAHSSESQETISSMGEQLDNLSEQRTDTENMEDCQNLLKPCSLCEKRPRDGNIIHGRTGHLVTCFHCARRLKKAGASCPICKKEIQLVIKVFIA
Target sequence (Q00987 whole entry, looked up): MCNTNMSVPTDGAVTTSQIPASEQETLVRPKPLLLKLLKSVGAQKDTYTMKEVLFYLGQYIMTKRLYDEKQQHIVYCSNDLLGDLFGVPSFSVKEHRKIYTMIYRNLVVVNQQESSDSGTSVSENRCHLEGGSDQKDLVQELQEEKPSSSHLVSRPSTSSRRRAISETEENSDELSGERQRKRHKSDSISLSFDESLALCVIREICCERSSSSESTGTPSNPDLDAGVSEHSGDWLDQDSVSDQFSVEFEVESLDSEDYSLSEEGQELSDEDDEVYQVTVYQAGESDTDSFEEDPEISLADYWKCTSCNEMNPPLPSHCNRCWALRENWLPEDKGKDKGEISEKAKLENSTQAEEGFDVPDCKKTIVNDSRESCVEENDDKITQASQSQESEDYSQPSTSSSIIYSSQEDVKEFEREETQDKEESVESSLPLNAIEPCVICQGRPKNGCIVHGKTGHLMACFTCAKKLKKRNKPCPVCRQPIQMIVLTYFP
SKKanGAS inh: blocks kanamycin growth of S. pyogenes SKKanGAS strain. BacTiter-Glo, 6 h. AID 1662. 300,000 compounds, 1.3% hits. inhibition, % at 7.5 µM;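 active means mean replicate score, as percent of positive control median, at least 50; inconclusive means mean below 50 but one replicate at or above 50; inactive means mean and every replicate below 50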;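 further: strain carries kanamycin resistance gene driven by streptokinase promoter and grows in 40 µg/ml kanamycin; loss of luminescence reflects streptokinase promoter inhibition or plain growth inhibition; 0% = median of DMSO wells and 100% = positive control at its reference dose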
T cruzi repl: blocks replication of Trypanosoma cruzi; T. cruzi beta-gal in NIH3T3, luminescence, 90 h; inhibition, % (no concentration beside the values); AID 1885; 300,000 compounds, 1.4% hits;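 active means mean inhibition across valid replicates above about 55%, limit read from the data; inconclusive means mean below that limit but half or more replicates reach it; inactive means mean below it, under half of replicates reach it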;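 further: signal also drops with host cell toxicity which is not excluded here; 0% = plate median of DMSO wells and 100% = zero luminescence signal; higher percent means less beta-gal luminescence so fewer parasites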
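System: mouse NIH/3T3 fibroblasts infected with β-gal-expressing T. cruzi Tulahuen C4 / Input: NIH/3T3 cells, 5,000 per well / Buffer or medium: Low-serum DMEM with 2% FBS / Probe or stimulus: 5000 reporter trypomastigotes per well / Schedule: ≥90 h infection period, 3 h prior cell attachment / Measured by: GalScreen luminescence, 60 min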
Lmaj promast: inhibitors of Leishmania major promastigote growth | inhibition, % at 10 µM | Leishmania major promastigotes, resazurin fluorescence viability | 200,000 compounds, 9% hits | AID 1063; in the data active means inhibition above about 50%;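 further: promastigotes grown with compound for 44 hours at 28 °C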
* marks the source's active call; other numbers are inactive results; ? = inconclusive; nt = not tested or not shown. Sampled rows, rich in hits. Any-hit rate of the full collection: about 9.4%.

SMILES	Beta apoptosis	CSC inhib	Mdm2-MdmX inh	SKKanGAS inh	T cruzi repl	Lmaj promast
CN(C)CCCOc1cccc(Oc2ccccc2)c1	-1	27	12	1	43	99*
Cc1ccc(C(=O)NCCc2nc3ccccc3[nH]2)cc1[N+](=O)[O-]	-9	-8	14	0	58*	11
NC(=NC(=O)c1ccc(OC(F)(F)F)cc1)c1ccc(C(F)(F)F)cn1	-8	3	12	-2	-3	nt
O=C(OCC(O)CN1CCCCC1)C12CC3CC(CC(C3)C1)C2 (stereo not given)	0	8	-21	0	0	91*
O=C(N/N=C/c1cccc([N+](=O)[O-])c1)c1ccccc1-n1cccc1	1	3	8	-4	9	20
CSc1nc(C)c2c(n1)N(c1cccc(C)c1)CC2	-2	2	23	11	20	3
CC1CCN(c2[nH]c(=S)c(C#N)c3c2CCCC3)CC1	-2	-8	-11	1	7	100*
CCc1ccc(NCc2ccc(OC)c(Cn3ccnc3)c2)cc1	28	16	2	-7	47	nt
C(#Cc1ccccc1)C[N+]1(CC#Cc2cccc3ccccc23)CCOCC1	nt	nt	nt	6	nt	100*
NC(=O)CSc1nnc2n(-c3ccccc3)c(=O)c3c4c(sc3n12)CCCCC4	3	14	29	3	9	4
Cc1ccc(-c2nc(CN(Cc3c(C)nn(C)c3C)C(C)C)c(C)o2)o1	-2	-5	-2	2	-7	-3
O=C(/C=C/c1cccc(Cl)c1)Nc1ncccn1	-6	-30	-46	2	-10	4
O=C(COc1ccccc1F)Nc1ccc2[nH]c(=O)[nH]c2c1	4	nt	13	8	-6	nt
CC1=CC(=O)C(C(C)C)=C/C1=N/OC(=O)c1cccc([N+](=O)[O-])c1	-14	15	29	-5	-18	100*
Cc1cnc(C(=O)N2CCc3c([nH]c4ccccc34)C2c2ccc(F)cc2)cn1 (stereo not given)	11	1	13	-2	14	28
Cc1ccc(NC(NC(=O)c2cccs2)C(Cl)(Cl)Cl)cc1 (stereo not given)	-5	5	24	14	-7	71*
COc1ccc(S(=O)(=O)CCC(=O)N2CCN(c3ccc(C(C)=O)cc3)CC2)cc1	-6	-6	-25	-2	1	nt
Cc1onc(-c2c(F)cccc2Cl)c1C(=O)N1CCN(c2ncccn2)CC1	-2	-7	-10	1	9	-7
CC(C)N1CSC(=S)N(Cc2ccccc2)C1	-1	3	27	0	15	75*
COc1ccc(S(=O)(=O)N(CC(=O)Nc2ccc(S(=O)(=O)N3CCOCC3)cc2)Cc2ccc(F)cc2)cc1	37	9	-5	8	22	97*
COCC(C)n1c(SCC(=O)NC(=O)Cc2ccccc2)nc2ccccc2c1=O (stereo not given)	-2	nt	-6	nt	nt	nt
O=C(COC(=O)c1cccc(S(=O)(=O)N2CCc3ccccc32)c1)Nc1ncc(C(F)(F)F)cc1Cl	-1	6	17	9	-4	-7
C[C@H]1CN([C@@H](C)CO)C(=O)c2cc(NC(=O)c3ccncc3)ccc2O[C@H]1CN(C)Cc1ccc(C(=O)O)cc1	11	-17	16	nt	nt	nt
CN1CCN(c2ccc(Cl)cc2NC(=O)c2cccc(S(=O)(=O)N(C)C)c2)CC1	10	-2	11	11	23	99*
Nc1ccccc1SCC(=O)Nc1nc(-c2ccccc2)cs1	-11	127*	-9	-9	-9	47
SMILES	Beta apoptosis	CSC inhib	Mdm2-MdmX inh	SKKanGAS inh	T cruzi repl	Lmaj promast
CC(=O)OCC1=C(C(=O)O)N2C(=O)[C@@H](NC(=O)CSc3ccncc3)[C@H]2SC1	nt	nt	7	nt	nt	nt
CCc1cc2c(cc3c(=O)n(CC(=O)NCCCN4CC(C)CC(C)C4)ncn32)s1 (stereo not given)	nt	nt	nt	nt	nt	84*
O=c1oc(-c2ccccc2NS(=O)(=O)c2ccc3ccccc3c2)nc2ccccc12	-8	34	15	14	0	92*
Brc1ccc(-c2ccc(CNCc3ccccn3)o2)cc1	1	6	-17	67*	8	nt
CCCSc1ccc([C@H]2N[C@@](CC(C)C)(C(=O)OC)[C@H]3C(=O)N(CC)C(=O)[C@@H]23)cc1	-1	nt	13	nt	nt	nt
O=C1NN=C(CSc2n[nH]c(=S)s2)CS1	4	-5	21	39	-11	-6
CCN1CCN(C(c2cc3cccc(C)c3[nH]c2=O)c2nnnn2Cc2ccccc2)CC1 (stereo not given)	-14	-12	14	-1	-12	-9
C/C(=N/NC(=O)CNc1ccc(Cl)cc1C)c1ccc(C)cc1	22	-13	10	6	-1	-2
CC(C)NCCOCCSc1ccc(Cl)cc1	1	31	8	2	32	90*
CN(C)CCCOc1cccc(Cl)c1	-11	-9	8	4	13	-1
Cc1ccc(C(=O)N/N=C/c2ccc(-c3ccc(Br)cc3[N+](=O)[O-])o2)o1	-5	12	6	5	37	nt
